Most compounds without a hit are left out; they make up all but 4.6% or so of the library.
TAAR1 agonist = agonists of human TAAR1; CHO RD-HGA16 TAAR1, Fluo-8 calcium fluorescence; vehicle wells 0%, saturating PEA agonist 100%; activation, % at 3 µM; 360,000 compounds, 0.99% hits; AID 624467;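 active means activation above the mean activation of all test compounds in the run plus 3 SD, cut at about 38% in these data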
Target sequence (Q96RJ0 whole entry, looked up): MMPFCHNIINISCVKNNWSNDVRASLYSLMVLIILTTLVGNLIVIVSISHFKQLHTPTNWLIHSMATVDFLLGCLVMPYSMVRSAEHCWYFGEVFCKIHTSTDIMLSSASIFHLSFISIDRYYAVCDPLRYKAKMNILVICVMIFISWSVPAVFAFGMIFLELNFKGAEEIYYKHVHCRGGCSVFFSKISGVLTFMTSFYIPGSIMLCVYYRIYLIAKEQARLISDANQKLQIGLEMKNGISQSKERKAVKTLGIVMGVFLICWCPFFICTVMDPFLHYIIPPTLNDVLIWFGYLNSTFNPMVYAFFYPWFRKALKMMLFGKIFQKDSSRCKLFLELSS
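Benchmarks: low control DMSO, high control PEA (EC100); System: CHO RD-HGA16 cells carrying human TAAR1 plus Gα16; Detection: Fluo-8 fluorescence, 5 s baseline then 140 s kinetic read; Schedule: 17-24 h plating, Fluo-8 75 min 37 °C, 30 min RT; Read-out basis: % activation from peak over basal fluorescence ratio, DMSO-to-PEA scaled.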
GPR7 antag = blocks human GPR7 receptor signaling. GPR7-expressing cells, fluorescence antagonist assay. 290,000 compounds, 1.1% hits. inhibition, % at 4.4 µM. P48145; in the data active means inhibition above about 16%, passing the limit was not always enough;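 further: cells stimulated with the agonist NPW; 0% = agonist with vehicle and 100% = vehicle without agonist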
Target sequence (P48145 whole entry, looked up): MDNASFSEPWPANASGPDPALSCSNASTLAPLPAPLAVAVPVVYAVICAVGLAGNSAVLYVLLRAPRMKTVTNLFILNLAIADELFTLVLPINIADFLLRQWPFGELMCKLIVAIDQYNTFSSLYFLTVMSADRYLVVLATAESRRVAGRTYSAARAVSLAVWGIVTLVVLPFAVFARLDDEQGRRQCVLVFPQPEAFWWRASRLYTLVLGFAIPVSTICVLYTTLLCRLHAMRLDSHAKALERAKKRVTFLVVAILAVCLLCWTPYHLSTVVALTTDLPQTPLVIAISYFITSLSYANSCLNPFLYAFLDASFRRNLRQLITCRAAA
CHO parental Ca = counter-screen: ATP calcium response change in parental CHO cells. parental CHO-K1, ATP-induced calcium, Fluo-8 fluorescence. inhibition, % at 5.6 µM. 330,000 compounds, 0.63% hits;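 active means inhibition above that plate's mean sample inhibition plus 3 SD, cut at about 26% in these data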;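 further: 0% = ATP-challenged DMSO wells and 100% = DMSO wells without ATP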
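material = parental CHO cells | also added = ATP as calcium-mobilizing challenge | dosing = single point at 5.6 µM | detection = intracellular calcium via Fluo-8 no-wash fluorescent dye | read-out = % inhibition | benchmarks = low control ATP plus DMSO, high control DMSO only | repeats = one well per compound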
TAAR1 antagonist = antagonists of human TAAR1; Q96RJ0; CHO RD-HGA16 TAAR1, Fluo-8 calcium fluorescence, antagonist; inhibition, % at 3 µM; 360,000 compounds, 1.5% hits; AID 624466;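 active means inhibition above a per-plate cutoff, the mean inhibition of test compounds on that plate plus 3 SD, cut at about 49% in these data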;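 further: 0% = DMSO plus EC80 beta-PEA response and 100% = DMSO alone without agonist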
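Test system – hTAAR1-expressing CHO RD-HGA16 cells, Gα16-coupled · Also added – β-PEA at EC80 concentration, post-compound challenge · Compound – 3 µM, single point · Incubation – dye loading 75 min at 37 °C, then 30 min room temperature · Measured by – Fluo-8 intracellular calcium dye fluorescence, real-time kinetic reads · Benchmarks – vehicle and agonist controls · Replicates – singlicate, one well per test compound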
OX1R antag-1 = blocks the human orexin 1 receptor; CHO/OX1R cells, Fluo-8 calcium fluorescence, orexin A; inhibition, % at 5 µM; 330,000 compounds, 0.43% hits;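 active means inhibition above its plate's threshold, mean inhibition of all tested compounds on the plate plus 3 SD, cut at about 37% in these data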;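 further: 0% = orexin A challenge wells and 100% = SB-334867-A antagonist wells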
OX1R antag-2 = blocks the human orexin 1 receptor | O43613 | OX1R-expressing cells, FRET antagonist read-out | inhibition, % at 6.6 µM | 330,000 compounds, 1.8% hits; in the data active means inhibition mostly above about 38%, no sharp cut-off; inactive means mostly below about 40%;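 further: 0% = agonist challenge alone and 100% = reference antagonist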
GPR7 antag conf = confirmation of human GPR7 antagonists | shares compounds with GPR7 antag | GPR7-expressing cells, calcium fluorescence antagonist mode | inhibition, % at 4.4 µM | 2,400 compounds, 52% hits | AID 1952; in the data active means inhibition above about 24%;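 further: stimulated with the GPR7 agonist NPW; 0% = agonist plus vehicle and 100% = vehicle alone without agonist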
MCHR1 antagonist = antagonizes human MCHR1, a GPR7 antagonist counter-screen. 2,400 compounds, 62% hits. inhibition, % at 4.4 µM. shares compounds with GPR7 antag. AID 2148. MCHR1-expressing cells, fluorescence antagonist assay; in the data active means inhibition above about 22%;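 further: 0% = vehicle with agonist and 100% = vehicle without agonist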
* hit, by the source's call; ! = not active in a repeat.

O=C1Nc2ccccc2N=C(c2ccccc2)C1N(C(=O)c1ccnc2ccccc12)c1ccccc1 (centres undefined) was read as TAAR1 agonist 1 and TAAR1 antagonist 0.
For CN1CCN([C@H]2CS(=O)(=O)N[C@@H]2COCc2ccccc2)CC1 the results were TAAR1 agonist 0 and TAAR1 antagonist -24.
Screening O=C(Nc1cccc2ccccc12)c1ccc([N+](=O)[O-])cc1 returned TAAR1 agonist 6, GPR7 antag 42*, CHO parental Ca -4, TAAR1 antagonist -7, OX1R antag-1 -6, OX1R antag-2 36, GPR7 antag conf 6 and MCHR1 antagonist 18.
`CC1=C(c2ccccc2)C(=O)C(C)(C)CC1=O` gave TAAR1 agonist 6 and TAAR1 antagonist -13.
C[C@H](O)[C@@H]1CN2CCc3c([nH]c4c(-c5ccccc5)cccc34)[C@@H]2C[C@@H]1N(C)C(=O)NC1CCCCC1 was read as TAAR1 agonist -1 and TAAR1 antagonist -8.
Screening Cn1c(-c2sccc2OCc2ccccc2)n[nH]c1=S returned TAAR1 agonist 7, GPR7 antag -9, CHO parental Ca 3, TAAR1 antagonist -9, OX1R antag-1 2 and OX1R antag-2 13.
Screening C=CCCC(=O)NC1CC(C)(C)Cc2c1cnn2-c1ccc(OC)cc1 (centres undefined) returned TAAR1 agonist -1, GPR7 antag 26*, CHO parental Ca -19, TAAR1 antagonist -2, OX1R antag-1 -30, OX1R antag-2 23, GPR7 antag conf 1 and MCHR1 antagonist -1.
For CCCCc1noc2c1/C(=N\O)CC(c1ccccc1)C2 (centres undefined) the results were TAAR1 agonist 0, GPR7 antag 41*, CHO parental Ca 15, TAAR1 antagonist -6, OX1R antag-1 5, OX1R antag-2 11, GPR7 antag conf 36* and MCHR1 antagonist 23*.
Screening O=C(COC(=O)[C@H](Cc1ccccc1)NC(=O)c1cccs1)Nc1ccccc1C(F)(F)F returned TAAR1 agonist 0, GPR7 antag 23*, CHO parental Ca -19, TAAR1 antagonist 15, OX1R antag-1 -16, OX1R antag-2 15, GPR7 antag conf 39* and MCHR1 antagonist 32*.
COc1ccc(CCNC(=O)c2ccc3c(c2)OCCO3)cc1 was read as TAAR1 agonist 3, GPR7 antag 28*, CHO parental Ca -12, TAAR1 antagonist 0, OX1R antag-1 -8, OX1R antag-2 8, GPR7 antag conf -7 and MCHR1 antagonist 18.
Screening Cc1cc(NC(=O)c2ccc(Br)c([N+](=O)[O-])c2)no1 returned TAAR1 agonist 9, GPR7 antag 22*, CHO parental Ca 16, TAAR1 antagonist -2, OX1R antag-1 6, OX1R antag-2 56, GPR7 antag conf 0 and MCHR1 antagonist 4.
Screening O=C(Cc1csc2ccccc12)NCC1CC1 returned TAAR1 agonist 0 and TAAR1 antagonist 3.
For Cc1ccc(C(=O)Nc2ccc(S(=O)(=O)N3CCN(C)CC3)cc2)cc1 the results were TAAR1 agonist 6, GPR7 antag 45*, CHO parental Ca -14, TAAR1 antagonist 5, OX1R antag-1 -24, OX1R antag-2 12, GPR7 antag conf 0 and MCHR1 antagonist 5.
CC(C(=O)OCC(=O)Nc1ccc(S(N)(=O)=O)cc1)N1C(=O)c2ccccc2C1=O (centres undefined) was read as TAAR1 agonist 2, CHO parental Ca -5, TAAR1 antagonist 6, OX1R antag-1 -11 and OX1R antag-2 11.
Screening CCOC(=O)CCS(=O)(=O)c1ccc(-c2ccc(S(=O)(=O)CCC(=O)OCC)cc2)cc1 returned TAAR1 agonist 13, GPR7 antag 31*, CHO parental Ca -11, TAAR1 antagonist 5, OX1R antag-1 5, OX1R antag-2 9, GPR7 antag conf 44* and MCHR1 antagonist 49*.
For COc1ccc(CCNC(=O)C(=O)c2cn(CC(=O)N3CCCC3)c3ccccc23)cc1 the results were TAAR1 agonist 2 and TAAR1 antagonist -18.
O=C(NC1CCCCC1)C(c1ccccc1F)N(C(=O)c1csnn1)C1CCCC1 (centres undefined) was read as TAAR1 agonist 6, GPR7 antag 23*, CHO parental Ca -22, TAAR1 antagonist 4, OX1R antag-1 -28, OX1R antag-2 24, GPR7 antag conf 17 and MCHR1 antagonist 19.
For O=C(CNC(=O)c1ccccc1)OC(C(=O)O)c1ccc(F)cc1 (centres undefined) the results were TAAR1 agonist 3 and TAAR1 antagonist -10.
For CCC1CC(=O)CCN1S(=O)(=O)c1ccc(C)cc1 (centres undefined) the results were TAAR1 agonist 2 and TAAR1 antagonist -17.
CN[C@H]1CC[C@@H](c2ccc(Cl)c(Cl)c2)c2ccccc21 was read as TAAR1 agonist 52*, GPR7 antag 35*!, CHO parental Ca 0, TAAR1 antagonist 51*!, OX1R antag-1 -4, OX1R antag-2 15, GPR7 antag conf 51* and MCHR1 antagonist 49*.
For O=C(NC1CCCCC1)C1CCCN(S(=O)(=O)c2cccc3cccnc23)C1 (centres undefined) the results were TAAR1 agonist 1, GPR7 antag -29, CHO parental Ca -14, TAAR1 antagonist -17, OX1R antag-1 -22 and OX1R antag-2 17.
`Cc1cc(Cl)ccc1OCC(=O)N1CCN(c2ncccn2)CC1` gave TAAR1 agonist 2, GPR7 antag 24*, CHO parental Ca -17, TAAR1 antagonist 18, OX1R antag-1 -21, OX1R antag-2 15, GPR7 antag conf -6 and MCHR1 antagonist 3.
`CC(C)(C)n1nc2c(c1NC(=O)c1c(F)cccc1F)CS(=O)(=O)C2` gave TAAR1 agonist 4, GPR7 antag 43*, CHO parental Ca 7, TAAR1 antagonist -12, OX1R antag-1 -6, OX1R antag-2 12, GPR7 antag conf 28* and MCHR1 antagonist 22*.
CC(=O)Nc1ccc(S(=O)(=O)Oc2ccccc2N2C(=O)C3C4CCC(C4)C3C2=O)cc1 (centres undefined) was read as TAAR1 agonist 4, GPR7 antag -2, CHO parental Ca -2, TAAR1 antagonist -11, OX1R antag-1 -5 and OX1R antag-2 4.

Screening results (PubChem)
